The conditions of data set [1]: commercial extracellular fluid agent, on the order of; ref not given; cited from earlier work.
Data set [2] concerns the target human serum albumin (HSA) (Homo sapiens, UniProt P02768). In kind it is physicochemical. The settings on record: albumin-bound; fit of variable temperature NMRD; (SD). The method, boiled down:
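Samples were 0.1 mM Gd complex with 0.67 mM HSA (4.5% w/v) in pH 7.4 HEPES-buffered saline, Gd by ICP-MS. 1H NMRD profiles were recorded on a field-cycling relaxometer at 5, 15, 25 and 35 °C over 0.01–50 MHz (0.0002–1.2 T), with 22 points per curve. Variable-temperature profiles were fitted using a Lipari-Szabo treatment.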

Chain of human serum albumin (HSA) (P02768 25-609): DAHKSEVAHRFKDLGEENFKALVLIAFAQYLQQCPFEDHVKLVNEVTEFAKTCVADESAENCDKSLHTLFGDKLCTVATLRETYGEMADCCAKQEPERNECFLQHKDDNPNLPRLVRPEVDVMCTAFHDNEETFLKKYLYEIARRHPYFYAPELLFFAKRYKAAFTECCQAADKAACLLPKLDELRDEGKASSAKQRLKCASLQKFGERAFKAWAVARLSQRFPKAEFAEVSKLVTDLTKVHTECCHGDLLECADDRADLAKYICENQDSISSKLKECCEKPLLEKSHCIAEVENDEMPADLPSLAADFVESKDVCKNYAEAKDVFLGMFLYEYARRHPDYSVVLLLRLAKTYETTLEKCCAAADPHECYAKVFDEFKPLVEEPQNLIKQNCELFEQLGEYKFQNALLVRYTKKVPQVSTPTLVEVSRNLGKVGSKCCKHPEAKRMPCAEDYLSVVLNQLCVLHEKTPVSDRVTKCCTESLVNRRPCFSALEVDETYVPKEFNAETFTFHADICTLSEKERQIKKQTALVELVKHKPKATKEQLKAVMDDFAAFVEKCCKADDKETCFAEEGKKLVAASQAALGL

`O=C([O-])CN(CCN(CC(=O)[O-])CC(=O)O)CCN(CC(=O)[O-])CC(=O)O.[Gd+3]` [Gd-DTPA]: the “relaxivity r1” value in data set [1] is roughly 4 mM⁻¹ s⁻¹.
For Gd1b, in data set [2], the “F^2 (Lipari-Szabo order parameter)” value was 0.46 (0.01), the “ΔH^‡ (activation energy for water exchange)” value was 42.3 (4.2) kJ/mol, the “Δ^2 (transient zero field splitting parameter)” value is on record as 3.39 (0.12) 10^18 s^-2 and the “τv (correlation time of transient ZFS modulation)” value was 22 (3) ps.
